ChEMBL document CHEMBL4371014, “Novel Allosteric Ligands of γ-Aminobutyric Acid Transporter 1 (GAT1) by MS Based Screening of Pseudostatic Hydrazone Libraries” (J Med Chem, 2018)

What was measured:
[1] = target: T1, Sodium- and chloride-dependent GABA transporter 1 (Mus musculus, UniProt P31648); experiment: Inhibition of NO711 binding to mouse GAT1 expressed in HEK293 cell membranes assessed as residual binding preincubated for 4 hrs followed by NO711 addition and measured after 40 mins by LC-ESI-MS/MS analysis
In short: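 Pseudostatic hydrazone libraries were generated with mouse GAT1 present. Each held eight aldehydes (1.0 µM each) plus hydrazine (200 µM), incubated 4 h. NO711 marker was added directly for a further 40 min. Bound marker was released and quantified by LC-ESI-MS/MS as % remaining specific binding, four replicates (means±SD).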

[2] = target: T1, Sodium- and chloride-dependent GABA transporter 1; experiment: Inhibition of mouse GAT1 expressed in HEK293 cells assessed as reduction in [3H]GABA uptake preincubated for 25 mins followed by [3H]GABA addition and measured after 4 mins by liquid scintillation counting method; format: cell-based
GABA transporter 4 = target: T2, GABA transporter 4 (Mus musculus, UniProt P31650); experiment: Inhibition of mouse GAT4 expressed in HEK293 cells assessed as reduction in [3H]GABA uptake preincubated for 25 mins followed by [3H]GABA addition and measured after 4 mins by liquid scintillation counting method; format: cell-based
T2 sequence (P31650 whole entry): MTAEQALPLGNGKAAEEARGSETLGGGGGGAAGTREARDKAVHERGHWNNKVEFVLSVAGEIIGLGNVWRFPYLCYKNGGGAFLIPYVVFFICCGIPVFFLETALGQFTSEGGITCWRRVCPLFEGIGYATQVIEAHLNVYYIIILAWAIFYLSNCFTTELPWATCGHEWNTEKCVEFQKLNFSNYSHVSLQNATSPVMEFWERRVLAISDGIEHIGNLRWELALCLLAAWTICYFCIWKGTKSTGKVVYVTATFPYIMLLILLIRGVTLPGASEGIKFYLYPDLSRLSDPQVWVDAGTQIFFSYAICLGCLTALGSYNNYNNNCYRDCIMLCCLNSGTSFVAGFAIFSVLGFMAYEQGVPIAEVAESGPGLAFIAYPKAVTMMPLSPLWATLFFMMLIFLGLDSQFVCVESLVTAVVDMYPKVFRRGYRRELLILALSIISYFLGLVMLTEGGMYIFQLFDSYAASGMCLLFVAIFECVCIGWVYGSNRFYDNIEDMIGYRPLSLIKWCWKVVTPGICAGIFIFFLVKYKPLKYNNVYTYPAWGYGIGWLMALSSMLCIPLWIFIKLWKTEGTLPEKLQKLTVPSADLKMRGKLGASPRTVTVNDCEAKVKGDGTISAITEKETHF

[3] = target: T3, Sodium- and chloride-dependent GABA transporter 1 (Homo sapiens, UniProt P30531); experiment: Inhibition of NO711 binding to human GAT1 expressed in COS cell membranes by LC-ESI-MS/MS analysis
[4] = target: T3, Sodium- and chloride-dependent GABA transporter 1; experiment: Inhibition of NO711 binding to human GAT1 expressed in COS cell membranes preincubated for 25 mins by LC-ESI-MS/MS analysis

T3 sequence (P30531 whole entry): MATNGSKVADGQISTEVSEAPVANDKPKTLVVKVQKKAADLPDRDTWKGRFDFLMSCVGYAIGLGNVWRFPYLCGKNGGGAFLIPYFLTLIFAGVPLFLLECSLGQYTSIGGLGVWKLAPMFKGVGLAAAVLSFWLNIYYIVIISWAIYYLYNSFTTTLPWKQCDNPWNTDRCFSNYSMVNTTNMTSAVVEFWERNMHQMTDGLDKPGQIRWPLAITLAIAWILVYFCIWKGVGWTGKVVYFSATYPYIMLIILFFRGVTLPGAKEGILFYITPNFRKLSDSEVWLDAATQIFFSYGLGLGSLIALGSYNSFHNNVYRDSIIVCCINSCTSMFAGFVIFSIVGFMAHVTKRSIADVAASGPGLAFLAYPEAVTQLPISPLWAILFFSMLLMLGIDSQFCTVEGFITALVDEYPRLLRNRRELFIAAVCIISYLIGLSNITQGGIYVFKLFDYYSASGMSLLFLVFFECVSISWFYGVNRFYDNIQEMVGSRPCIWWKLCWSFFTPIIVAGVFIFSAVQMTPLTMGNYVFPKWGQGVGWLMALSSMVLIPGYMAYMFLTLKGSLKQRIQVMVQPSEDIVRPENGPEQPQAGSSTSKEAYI

| Compound | Ki [1] [µM] | IC50 [2] [µM] | IC50 (GABA transporter 4) [µM] | IC50 [3] [µM] | IC50 [4] [µM] |
| --- | --- | --- | --- | --- | --- |
| O=C(O)[C@H]1CNC[C@@H](CCN/N=C/c2ccc(-c3ccc(C(F)(F)F)cc3Cl)o2)C1 (racemic) | 0.617 | 44.7 | 41.7 | 26.9 to 170 | 30.9 to 135 |
| O=C(O)[C@H]1CNC[C@@H](CN/N=C/c2ccc(-c3ccc(Cl)cc3[N+](=O)[O-])o2)C1 (racemic) | 1.48 | – | – | – | – |
| O=C(O)[C@H]1CNC[C@@H](CN/N=C/c2cccc(Oc3ccccc3)c2)C1 (racemic) | 0.955 | – | – | – | – |
| O=C(O)[C@H]1CNC[C@@H](CN/N=C/c2ccc(-c3ccccc3Br)o2)C1 (racemic) | 1.45 | – | – | – | – |
| O=C(O)[C@H]1CNC[C@@H](CN/N=C/c2ccc(-c3cccc4ccccc34)o2)C1 (racemic) | 0.214 | 22.9 | 75.9 | 26.9 to 170 | 42.7 |
| O=C(O)[C@H]1CNC[C@@H](CN/N=C/c2ccc(-c3cc(C(F)(F)F)cc(C(F)(F)F)c3)o2)C1 (racemic) | 0.245 | – | – | 26.9 to 170 | 135 |
| O=C(O)[C@H]1CNC[C@@H](CN/N=C/c2ccc(-c3ccc(Cl)cc3Cl)o2)C1 (racemic) | 0.646 | – | – | – | – |
| O=C(O)[C@H]1CNC[C@@H](CN/N=C/c2ccc(-c3ccc(F)c(C(F)(F)F)c3)o2)C1 (racemic) | 1.26 | – | – | – | – |
| O=C(O)[C@H]1CNC[C@@H](CN/N=C/c2ccc(-c3ccc(C(F)(F)F)cc3Cl)o2)C1 (racemic) | 0.447 | 41.7 | – | 26.9 to 170 | 30.9 to 135 |
| O=C(O)[C@H]1CNC[C@@H](CN/N=C/c2ccc(-c3cccc(Cl)c3)o2)C1 (racemic) | 1.86 | – | – | – | – |

Further compounds by falling Ki [1], results first:

| Ki [1] [µM] | IC50 [2] [µM] | IC50 (GABA transporter 4) [µM] | IC50 [3] [µM] | IC50 [4] [µM] | Compound |
| --- | --- | --- | --- | --- | --- |
| 2.29 | – | – | – | – | O=C(O)[C@H]1CNC[C@@H](CN/N=C/c2ccc(-c3ccccc3C(F)(F)F)o2)C1 (racemic) |
| 1.23 | – | – | – | – | O=C(O)[C@H]1CNC[C@@H](CN/N=C/c2ccc(-c3ccccc3Cl)o2)C1 (racemic) |
| 0.933 | – | – | – | – | O=C(O)[C@H]1CNC[C@@H](CN/N=C/c2cnc(-c3ccc4ccccc4c3)nc2)C1 (racemic) |
| 0.708 | – | – | – | – | O=C(O)[C@H]1CNC[C@@H](CN/N=C/c2ccc(-c3cccc(C(F)(F)F)c3)o2)C1 (racemic) |
| 0.479 | 35.5 | 15.1 | 26.9 to 170 | 30.9 to 135 | O=C(O)[C@H]1CNC[C@@H](CCN/N=C/c2ccc(-c3ccc(Cl)cc3Cl)o2)C1 (racemic) |
| 0.468 | 81.3 | – | 26.9 to 170 | 30.9 to 135 | O=C(O)[C@H]1CNC[C@@H](CN/N=C/c2ccc(-c3cc(C(F)(F)F)ccc3Cl)o2)C1 (racemic) |
| 0.0275 | – | – | – | – | Cc1ccsc1C(=CCCN1CCC[C@@H](C(=O)O)C1)c1sccc1C [TIAGABINE] |
